Compounds with a hit are over-represented: about 6.4% of the library has one in this group of screens.
HUVEC inhibit = inhibitors of HUVEC proliferation, primary screen, cell-based, 384-well | CellTiter-Glo luminescence, 72 h; active compounds read low | viability, % at 10 µM (by protocol) | 86,000 tested, 1.1% active;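 active means viability at or below 30%; inactive means viability above 30%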;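 further: 100% = median luminescence of DMSO-only cell control wells on each plate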
Jurkat viability = cytotoxicity toward Jurkat T cells, primary screen, cytotoxicity control, cell-based, Jurkat E6.1, 60K MLSMR library | Jurkat E6.1 viability, ATP luminescence, 48 h | inhibition, % at 4 µM | 56,000 tested, 1.2% active | AID 463, 2006;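 active means inhibition above the mean inhibition of all tested compounds plus 3 SD, cut at about 28% in these data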
Lung fibro prol = antiproliferative effect on LL 47 fibroblasts – human, LL 47 cells, CellTiter-Glo luminescence, primary screen | viability, % at 10 µM | LL 47 human lung fibroblast viability, ATP luminescence; active compounds read low | 85,000 tested, 1.1% active | AID 719, 2007;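 active means viability at or below 50% in the single dose screen; inactive means viability above 50%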;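 further: compound exposure lasted 72 h before the ATP readout; 100% = median luminescence of untreated cell-only wells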
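test system = LL 47 human lung fibroblasts | amount = 1,150 fibroblasts seeded per well | medium = 15% FBS in IMEM | times = overnight cell rest, 72 h compound treatment at 37 °C | measured by = CellTiter-Glo luminescence measuring cellular ATP | read-out = viability percentage against median untreated-cell control | benchmarks = cell-only wells, no compound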
Ecoli tolC = growth inhibitors of E. coli tolC mutant, primary screen, strain BW25113 ΔtolC::kan, 384-well. growth inhibition, % at 10 µM (by protocol). OD615. 65,000 tested, 2.2% active;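 active means growth inhibition at or above a cutoff equal to the mean over every tested compound plus 3 SD, cut at about 60% in these data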;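 further: growth measured after 20 h incubation at 37 °C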
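Assay system: tolC-deleted E. coli BW25113. Medium: kanamycin-containing LB broth (50 µg/mL). Dosing: 10 µM final, single dose. Timing: bacterial growth with compound for 20 h at 37 °C. Detection: A615 absorbance measurement. Read-out basis: growth inhibition in percent.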
H69AR growth 86K = proliferation blockers of H69AR lung cancer cells, primary screen, cell-based, human, 86K library | viability, % at 10 µM | H69AR lung tumor viability, ATP luminescence, 72 h; active compounds read low | 85,000 tested, 6% active;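 active means viability at or below 40%; inactive means viability above 40%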;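 further: multidrug resistant small cell line overexpressing MRP-1 efflux transporter; 100% = mean luminescence of untreated control wells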
Ecoli WT expand = growth inhibitors of wild-type E. coli, primary screen, strain BW25113, expanded library, OD600; OD600 absorbance; growth inhibition, % at 100 µM; 98,000 tested, 0.15% active; AID 710, 2007;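 active means growth inhibition above about 50% at one test dose, limit read from the data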;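 further: growth measured after 20 h incubation at 37 °C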
Active calls of the source: *.

CCC(=O)N=c1sc2cc(F)cc(F)c2n1C was read as HUVEC inhibit 77.0, Jurkat viability -8.2, Lung fibro prol 94.2, Ecoli tolC 4.3 and H69AR growth 86K 86.9.
For CCN(CC(O)COc1ccc(OCC(O)CN(CC)C2CCCCC2)cc1)C1CCCCC1 (stereo not drawn) the results were HUVEC inhibit 74.8, Lung fibro prol 91.1 and H69AR growth 86K 89.0.
`CCN(CC)CCCN1C(=O)C(O)=C(C(=O)c2ccc(C)o2)C1c1ccco1` (stereo not drawn) gave HUVEC inhibit 101.4, Jurkat viability -4.2, Lung fibro prol 101.2, Ecoli tolC -4.4 and H69AR growth 86K 91.9.
`Clc1ccc(C2=C3CCCCn4c(-c5ccccc5)c[n+](c43)C2)cc1` gave HUVEC inhibit 17.5*, Lung fibro prol 42.0*, H69AR growth 86K 35.6* and Ecoli WT expand -3.0.
`CN(C)c1ccc(-c2nn3c(-c4ccc(Cl)cc4Cl)nnc3s2)cc1` gave HUVEC inhibit 45.5, Jurkat viability 6.7, Lung fibro prol 85.1, Ecoli tolC -2.4, H69AR growth 86K 13.9* and Ecoli WT expand 0.0.
Screening COc1ccc(NC(=O)c2ccc(S(=O)(=O)N(C)C)cc2)cc1OC returned HUVEC inhibit 88.7, Lung fibro prol 90.3, Ecoli tolC -1.4, H69AR growth 86K 77.0 and Ecoli WT expand 14.0.
c1coc(CN(Cc2ccco2)c2ncnc3c2oc2ccccc23)c1 was read as HUVEC inhibit 56.4, Lung fibro prol 83.7 and H69AR growth 86K 22.1*.
`Cc1nn(-c2ccccc2)c(Cl)c1C1C(C#N)=C(N)Oc2c1c(C)nn2-c1ccccc1` (stereo not drawn) gave HUVEC inhibit 74.6, Lung fibro prol 98.7, H69AR growth 86K 5.1* and Ecoli WT expand -6.0.
Screening Cc1cc(Nc2ccccc2)n(-c2ccccc2)n1 returned HUVEC inhibit 88.8, Jurkat viability 5.3, Lung fibro prol 94.8, Ecoli tolC 11.5, H69AR growth 86K 103.9 and Ecoli WT expand 4.0.
`C=CCn1c(=O)[nH]c2cc(C(=O)N3CCN(c4cccc(Cl)c4)CC3)ccc2c1=O` gave Ecoli tolC 42.0 and Ecoli WT expand -2.0.
For c1ccc(C2=Nn3c(nnc3-c3cc(-c4ccccc4)n[nH]3)SC2)cc1 the results were HUVEC inhibit 89.8, Jurkat viability 7.3, Lung fibro prol 63.5, Ecoli tolC 9.4, H69AR growth 86K 39.6* and Ecoli WT expand -5.0.
`CC(=O)C1=C(O)C(=O)N(c2nccs2)C1c1ccccc1` (stereo not drawn) gave HUVEC inhibit 96.7, Lung fibro prol 97.3, H69AR growth 86K 100.2 and Ecoli WT expand -2.0.
`Oc1ccc(F)cc1-c1cc(-c2ccc3c(c2)OCCO3)n[nH]1` gave HUVEC inhibit 65.8, Lung fibro prol 76.7, H69AR growth 86K 37.3* and Ecoli WT expand 7.0.
COc1ccc(NC(=O)Cn2cnc3c(cnn3-c3ccc(C)c(C)c3)c2=O)c(OC)c1 was read as HUVEC inhibit 55.8, Jurkat viability -1.8, Lung fibro prol 94.1, Ecoli tolC 0.0, H69AR growth 86K 8.3* and Ecoli WT expand -8.0.
`CCOc1ccc(NC(=O)c2cc3n(n2)C(C(F)(F)F)CC(c2ccco2)N3)cc1` (stereo not drawn) gave HUVEC inhibit 96.7, Jurkat viability 2.9, Lung fibro prol 37.5*, Ecoli tolC 8.9, H69AR growth 86K 63.1 and Ecoli WT expand -8.0.
`CCn1cc(C(=O)O)c(=O)c2cnc(N3CCN(C(=O)Nc4ccccc4)CC3)nc21` gave HUVEC inhibit 95.5, Jurkat viability -2.2, Lung fibro prol 96.4, Ecoli tolC 100.0* and H69AR growth 86K 92.6.
For CCOC(=O)N1CCN(c2c(NCCCN3CCCCCC3)c(=O)c2=O)CC1 the results were HUVEC inhibit 95.4, Lung fibro prol 90.8, H69AR growth 86K 91.8 and Ecoli WT expand 4.0.
Screening CCCSc1nnc(NC(=O)Nc2ccc(F)cc2)s1 returned HUVEC inhibit 46.8, Lung fibro prol 47.0*, Ecoli tolC 4.3, H69AR growth 86K 10.8* and Ecoli WT expand 7.0.
CC1=NOC(=O)/C1=C/c1ccc(N(C)C)cc1 was read as Ecoli WT expand 6.0.
For Cc1ccc(-c2cc(-c3ccc4c(c3)OCO4)c(C#N)c(N)n2)o1 the results were HUVEC inhibit 70.8, Jurkat viability 0.9, Lung fibro prol 85.2, H69AR growth 86K 18.7* and Ecoli WT expand 3.0.
For Cc1ccccc1NS(=O)(=O)c1ccc(OCC(=O)N2CCCCC2)cc1 the results were HUVEC inhibit 97.5, Lung fibro prol 104.9, H69AR growth 86K 92.6 and Ecoli WT expand 5.0.
Screening CC(=O)Nc1coc2ccc(Br)cc12 returned HUVEC inhibit 82.2, Jurkat viability -0.1, Lung fibro prol 109.8, H69AR growth 86K 78.9 and Ecoli WT expand 23.0.
CCN(CC)P1(=O)OC(c2cc(OC)c(OC)c(OC)c2)=Nc2c1c(C)nn2-c1ccccc1 (stereo not drawn) was read as HUVEC inhibit 89.4, Lung fibro prol 83.2, Ecoli tolC -2.0, H69AR growth 86K 28.1* and Ecoli WT expand 11.0.
Screening CCCCOC(=O)CSc1nnc(-c2ccc(Cl)cc2Cl)o1 returned HUVEC inhibit 85.9, Jurkat viability -1.1, Lung fibro prol 105.7, Ecoli tolC 73.4*, H69AR growth 86K 91.4 and Ecoli WT expand 11.0.
For COc1ccc2nc(N3CCC(C)CC3)c(C#N)cc2c1 the results were HUVEC inhibit 105.3, Jurkat viability -3.1, Lung fibro prol 104.0, Ecoli tolC 96.7*, H69AR growth 86K 94.2 and Ecoli WT expand 5.0.
O=C1c2ccccc2C(=O)N1CCc1nc2ccccc2c(=O)n1Cc1ccco1 was read as HUVEC inhibit 96.5, Jurkat viability -6.6, Lung fibro prol 100.7, Ecoli tolC 0.0, H69AR growth 86K 92.9 and Ecoli WT expand -8.0.
COc1ccc(CCn2c(N3CCN(C)CC3)nc3c2c(=O)[nH]c(=O)n3C)cc1 was read as HUVEC inhibit 91.5, Jurkat viability -1.3, Lung fibro prol 98.3, Ecoli tolC -4.4, H69AR growth 86K 88.2 and Ecoli WT expand -4.0.
Cc1ccccc1-c1cc(-c2ccccc2O)n[nH]1 was read as HUVEC inhibit 41.8, Jurkat viability -13.8, Lung fibro prol 76.9, Ecoli tolC 100.0*, H69AR growth 86K 32.8* and Ecoli WT expand 26.0.
For OC(Cn1ccnc1)c1ccc(Cl)cc1Cl (stereo not drawn) the results were HUVEC inhibit 86.8, Lung fibro prol 98.3, Ecoli tolC -18.8, H69AR growth 86K 93.3 and Ecoli WT expand 18.0.
For O=C(Nc1nnc(C2CC2)s1)c1cccc(S(=O)(=O)N2CC(c3ccccc3)CC2=O)c1 (stereo not drawn) the results were HUVEC inhibit 102.3, Lung fibro prol 101.7, H69AR growth 86K 92.1 and Ecoli WT expand -6.0.
`CC(C(=O)Nc1cccc([N+](=O)[O-])c1)n1nnc2ccccc21` (stereo not drawn) gave Ecoli WT expand 17.0.

From PubChem
